# Results collected from several papers.
# Compare with care: the assays were run in different laboratories. pIC50: −log10 of the molar value.
# Cell line: MCF7
# Effect on: cell growth or viability
SMILES,assay,conditions,endpoint,result
COc1ccc(N(Cc2csc(-c3ccccc3)n2)C(=O)CCCCCC(=O)NO)cc1,MTT,72 h,pIC50,5.51
COc1cccc2c1C(=O)c1c(O)c3c(c(O)c1C2=O)C[C@@](O)(C(=O)CO)C[C@@H]3O[C@H]1C[C@H](N)[C@H](O)[C@H](C)O1,MTT,48 h,pIC50,6.30
CC1=CC(=O)C(C(C)C)=CC1=O,SRB,48 h,pIC50,5.01
Fc1ccccc1Nc1nc(-c2ccncc2)nc2c1CNCC2,MTT,,pIC50,< 4.00
O=C1Nc2ccccc2C1=Nc1ccc(Cl)cc1,MTT,48 h,pIC50,4.14
CN(C)C(=O)Nc1nc2ccc(Br)cc2c(=O)n1-c1ccccc1,MTT,48 h,pIC50,3.96
S=C(N/N=C/c1cccc2cc3ccccc3nc12)Nc1ccccc1,MTT,48 h,pIC50,< 4.30
c1ccc(-c2noc(-c3nn(Cc4ccncc4)c4ccccc34)n2)cc1,,48 h,pIC50,4.73
O=[N+]([O-])c1cc(I)c(O)c(C=NNc2ccc(Cl)cc2)c1,MTT,24 h,pIC50,4.85
CCCCCCCNC1=C(n2cncn2)C(=O)c2ccccc2C1=O,MTT,24 h,IC50,22.3 µg/mL
NNc1nc2c(Cl)cc(Cl)cc2c(=O)n1-c1ccc(F)cc1,MTT,48 h,pIC50,< 3.70
O=C(/C=C/c1ccc(F)cc1)c1nc2ccccc2n1Cc1cn([C@@H]2OC[C@@H](O)[C@H](O)[C@H]2O)nn1,LDH,48 h,pIC50,5.69
C[C@H]1[C@H](C)CC[C@]2(C(=O)O)CC[C@]3(C)C(=CC[C@@H]4[C@@]5(C)CC[C@H](O)C(C)(C)[C@@H]5CC[C@]43C)[C@H]12,thymidine uptake,24 h,pIC50,4.59
Clc1ccc(Cn2nc(-c3ncc(-c4ccccc4)s3)c3ccccc32)c(Cl)c1,,48 h,pIC50,4.19
Nc1ccn([C@@H]2O[C@H](CO)[C@@H](O)C2(F)F)c(=O)n1,MTT,24 h,IC50,2.75 µg/mL
O=C(C=Cc1ccc(OCCOc2ccc(C=CC(=O)c3cccs3)cc2)cc1)c1cccs1,MTT,48 h,pIC50,4.94
O=C1C(=Nc2ccc(Cl)cc2Br)c2ccccc2N1Cc1ccc(Br)cc1,MTT,48 h,pIC50,5.60
NS(=O)(=O)c1ccc(-n2nc(-c3nnc(S)o3)cc2-c2ccccc2)cc1,fluorescence,48 h,pIC50,4.45
CC(=O)c1nc2ccccc2n1Cc1cn([C@@H]2OC[C@@H](O)[C@H](O)[C@H]2O)nn1,LDH,48 h,pIC50,5.68
Cc1cccc(N=C2C(=O)N(Cc3ccc(Br)cc3)c3ccccc32)c1,MTT,48 h,pIC50,5.01
NS(=O)(=O)c1ccc(-n2nc(C(=O)NN=Cc3ccc(O)cc3)cc2-c2ccccc2)cc1,fluorescence,48 h,pIC50,4.77
CCOC(=O)c1c(C)nc2ccc(-c3ccc(F)cc3F)cc2c1O,MTT,48 h,pIC50,4.57
O=C1CS/C(=N\c2cc(C(F)(F)F)ccc2-c2nnc(N3C(=O)CS/C3=N\c3cccc(Cl)c3)s2)N1c1cccc(Cl)c1,MTT,,pIC50,4.31
CN1CCC(NC2CCc3[nH]c4c(C(N)=O)ccc(-c5ccccc5Cl)c4c3C2)CC1 (stereo not shown),,96 h,pIC50,7.78
COc1cccc2c1C(=O)c1c(O)c3c(c(O)c1C2=O)C[C@@](O)(C(=O)CO)C[C@@H]3O[C@H]1C[C@H](N)[C@H](O)[C@H](C)O1,MTT,,IC50,5.8 µg/mL
COc1ccc(-n2cc(CNC(=O)[C@@]3(C)[C@H](O)CC[C@@]4(C)[C@H]3CC[C@]3(C)[C@@H]4C(=O)C=C4[C@@H]5[C@@H](C)[C@H](C)CC[C@]5(C)CC[C@]43C)nn2)cc1,MTT,24 h,pIC50,4.10
COc1ccccc1/C=N/N=C1\C(=O)Nc2ccccc21,MTT,48 h,IC50,22.1 µg/mL
NNc1nc2ccc(Br)cc2c(=O)n1-c1ccc(F)cc1,MTT,48 h,pIC50,5.00
C/C(=N\C1CCCCC1/N=C(\C)c1c(O)c2ccccc2oc1=O)c1c(O)c2ccccc2oc1=O (stereo not shown),MTT,48 h,pIC50,4.18
O=C1CS/C(=N\c2cc(C(F)(F)F)ccc2-c2nnc(N3C(=O)CS/C3=N\c3ccc(F)cc3)s2)N1c1ccc(F)cc1,MTT,,pIC50,4.65
C[C@H]1[C@H](C)CC[C@]2(C)CC[C@]3(C)C(=CC(=O)[C@@H]4[C@@]5(C)CC[C@@H](O)[C@](C)(C(=O)NCc6cn(-c7ccccc7C(F)(F)F)nn6)[C@@H]5CC[C@]43C)[C@H]12,MTT,24 h,pIC50,4.08
COC(=O)c1ccc2c(c1)NC(=O)/C2=C(\Nc1ccc(N(C)C(=O)CN2CCN(C)CC2)cc1)c1ccccc1,MTT,24 h,pIC50,6.01
COc1cccc2c1C(=O)c1c(O)c3c(c(O)c1C2=O)C[C@@](O)(C(=O)CO)C[C@@H]3O[C@H]1C[C@H](N)[C@H](O)[C@H](C)O1,MTT,24 h,pIC50,5.23
O=C1C(=Nc2ccccc2I)c2ccccc2N1Cc1cccc(Cl)c1,MTT,48 h,pIC50,4.87
CNC(=O)c1cc(Oc2ccc(NC(=O)Nc3ccc(Cl)c(C(F)(F)F)c3)cc2)ccn1,MTT,48 h,pIC50,5.15
CCOC(=O)C(=CNc1ccc(Oc2ccccc2)cc1)C(=O)OCC,MTT,48 h,pIC50,3.94
CCCN1CC(Oc2ccc([C@@H]3c4[nH]c5ccccc5c4C[C@@H](C)N3CC(C)(C)F)cc2)C1,,,pIC50,8.10
O=C1C(=Nc2ccc(Cl)cc2)c2ccccc2N1Cc1ccc([N+](=O)[O-])cc1,MTT,48 h,pIC50,5.58
C#Cc1cccc(Nc2ncnc3cc(OCCOC)c(OCCOC)cc23)c1,MTT,48 h,pIC50,< 4.70
O=[N+]([O-])c1cc(I)c(O)c(C=NNc2ccccc2)c1,MTT,24 h,pIC50,5.11
Cc1nc2ccc(-c3ccc(F)cc3)cc2c(O)c1C(=O)O,MTT,48 h,pIC50,≤ 4.00
O=C(O)c1c[nH]c2ccc(Oc3ccccc3)cc2c1=O,MTT,48 h,pIC50,3.54
O=C1C(=Nc2ccc(Cl)cc2)c2ccccc2N1Cc1cccc(Cl)c1,MTT,48 h,pIC50,5.03
CCOC(=O)c1c(C)nc2ccc(-c3ccc(OCc4ccccc4)c(F)c3)cc2c1O,MTT,48 h,pIC50,5.30
O=C1Nc2ccccc2C1=Nc1ccccc1I,MTT,48 h,pIC50,4.37
O=[N+]([O-])c1ccc(O)c(C=NNc2ccc(Br)cc2)c1,MTT,24 h,pIC50,5.06
NNc1nc2ccc(Br)cc2c(=O)n1-c1ccccc1,MTT,48 h,pIC50,4.33
Cc1ccc(C(C)C)c(OC2=C(Cl)C(=O)c3ccccc3C2=O)c1,MTT,24 h,IC50,4.59 µg/mL
O=C1C(=Nc2cccc(Cl)c2)c2ccccc2N1Cc1ccc([N+](=O)[O-])cc1,MTT,48 h,pIC50,5.16
C/C(=N\NC(=O)/N=C(\C)c1c(O)c2ccccc2oc1=O)c1c(O)c2ccccc2oc1=O,MTT,48 h,pIC50,4.90
COc1cccc(Nc2nc(-c3ccncc3)nc3c2CNCC3)c1,MTT,,pIC50,4.52
Fc1ccc2c(-c3ncc(-c4ccccc4)o3)nn(Cc3ccccc3)c2c1,,48 h,pIC50,4.15
CC(=NNC(=O)c1cc(-c2ccccc2)n(-c2ccc(S(N)(=O)=O)cc2)n1)c1ccc(C)cc1,fluorescence,48 h,pIC50,4.73
O=C1CS/C(=N\c2ccccc2Cl)N1c1nnc(-c2ccc(C(F)(F)F)cc2/N=C2\SCC(=O)N2c2ccccc2Cl)s1,MTT,,pIC50,4.33
Clc1ccc(Cn2nc(-c3nc(-c4ccccc4)no3)c3ccccc32)c(Cl)c1,,48 h,pIC50,4.18
